From ChEMBL document CHEMBL5036316, “Re-emerging Aspartic Protease Targets: Examining Cryptococcus neoformans Major Aspartyl Peptidase 1 as a Target for Antifungal Drug Discovery” (J Med Chem, 2021)
Active and inactive are the calls of the source. The calls are words filed in the database; no cut-off is given here.

How the values were obtained:
[1] = Binding affinity to recombinant Cryptococcus neoformans var. grubii H99 major aspartyl peptidase 1 assessed as inhibition constant
Cryptococcus neoformans [2] = test: Antifungal activity against Cryptococcus neoformans var. grubii H99 expressing major aspartyl peptidase 1 assessed as growth inhibition measured after 48 hrs; assay type: functional, organism-based; details: dose 0.1-50 µM
Method in brief: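 C. neoformans H99 grown in YNB with 2% glucose; overnight cultures diluted to OD600 0.1 with 0.1, 1.0, 10 or 50 μM compound or 0.5% DMSO vehicle. Incubated at 30 °C on a tube rotator; terminal saturation density read as OD600 after 48 h. Triplicate cultures, mean ± standard deviation.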

Cryptococcus neoformans [3] = test: Antifungal activity against may1delta Cryptococcus neoformans var. grubii H99 assessed as reduction of density in stationary phase at 50 uM measured upto 48 hrs; assay type: functional, organism-based; details: time hrs <=48
Method in brief: (§1)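 Logarithmically growing may1Δ (and H99) yeast pelleted and resuspended to OD600 0.1 in unbuffered YNB or YNB with 50 mM MES pH 6.5. Treated with 50 μM compound or 0.5% DMSO vehicle at 30 °C on a tube rotator. OD600 read every 2 h for 12 h, then at 24 and 48 h. Triplicate cultures, mean ± standard deviation.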

Renin = biological target: T1, Renin (Homo sapiens, UniProt P00797); test: Inhibition of human renin assessed as inhibition constant using H-R-E(EDANS)-1HPFHLVIHT-K(DABCYL)-R-OH as susbtrate by spectrophotometric analysis
T1 sequence (P00797 whole entry): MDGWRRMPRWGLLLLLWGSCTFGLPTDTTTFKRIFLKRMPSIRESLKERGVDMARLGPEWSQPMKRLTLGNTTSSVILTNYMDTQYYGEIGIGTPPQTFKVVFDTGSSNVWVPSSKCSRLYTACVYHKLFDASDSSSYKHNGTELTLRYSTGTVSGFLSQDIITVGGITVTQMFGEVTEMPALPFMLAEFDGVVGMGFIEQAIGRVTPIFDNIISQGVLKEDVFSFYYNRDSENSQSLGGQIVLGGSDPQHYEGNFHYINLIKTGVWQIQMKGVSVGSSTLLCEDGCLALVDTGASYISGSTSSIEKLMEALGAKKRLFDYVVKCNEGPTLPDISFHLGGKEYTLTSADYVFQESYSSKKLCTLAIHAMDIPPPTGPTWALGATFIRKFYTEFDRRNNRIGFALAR

MCF7 = test: Cytotoxicity against human MCF7 cells assessed as cell viability by celltiter-glo luminescent cell viability assay; assay type: functional
[4] = Inhibition of porcine pepsin assessed as inhibition constant using BSA-bromophenol blue as substrate by spectrophotometric analysis; parameters: species or system Sus scrofa
CCRF-CEM = test: Cytotoxicity against human CCRF-CEM cells assessed as cell viability by celltiter-glo luminescent cell viability assay; assay type: cell-based
Cryptococcus neoformans [5] = test: Antifungal activity against may1delta Cryptococcus neoformans var. grubii H99 assessed as reduction of density in logarithmic phase at 50 uM measured upto 48 hrs; assay type: functional, organism-based; details: time hrs <=48; method in brief: as §1
Cathepsin D = Cathepsin D (Homo sapiens, UniProt P07339); test: Inhibition of human cathepsin D assessed as inhibition constant using ACC-GKPILFFRILK-(DNP)-(dR)-NH2 as substrate by spectrophotometric analysis
Cathepsin D, sequence (P07339 65-162 limits assumed): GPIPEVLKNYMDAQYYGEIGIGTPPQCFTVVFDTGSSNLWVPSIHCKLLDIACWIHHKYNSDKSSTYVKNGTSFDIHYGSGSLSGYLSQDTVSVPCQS
Cathepsin D, sequence (P07339 169-412 limits assumed): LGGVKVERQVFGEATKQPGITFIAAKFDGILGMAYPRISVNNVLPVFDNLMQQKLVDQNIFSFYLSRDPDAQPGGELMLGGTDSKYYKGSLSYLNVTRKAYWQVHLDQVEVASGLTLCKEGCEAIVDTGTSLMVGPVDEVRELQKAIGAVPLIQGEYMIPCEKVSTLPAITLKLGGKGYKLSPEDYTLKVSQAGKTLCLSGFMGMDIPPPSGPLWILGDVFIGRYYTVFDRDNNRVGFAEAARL

HeLa = test: Cytotoxicity against human HeLa cells assessed as cell viability by celltiter-glo luminescent cell viability assay; assay type: functional
Cathepsin E = biological target: T2, Cathepsin E (Homo sapiens, UniProt P14091); test: Inhibition of human cathepsin E assessed as inhibition constant using ACC-GKPILFFRILK-(DNP)-(dR)-NH2 as substrate by spectrophotometric analysis
T2 sequence (P14091 whole entry): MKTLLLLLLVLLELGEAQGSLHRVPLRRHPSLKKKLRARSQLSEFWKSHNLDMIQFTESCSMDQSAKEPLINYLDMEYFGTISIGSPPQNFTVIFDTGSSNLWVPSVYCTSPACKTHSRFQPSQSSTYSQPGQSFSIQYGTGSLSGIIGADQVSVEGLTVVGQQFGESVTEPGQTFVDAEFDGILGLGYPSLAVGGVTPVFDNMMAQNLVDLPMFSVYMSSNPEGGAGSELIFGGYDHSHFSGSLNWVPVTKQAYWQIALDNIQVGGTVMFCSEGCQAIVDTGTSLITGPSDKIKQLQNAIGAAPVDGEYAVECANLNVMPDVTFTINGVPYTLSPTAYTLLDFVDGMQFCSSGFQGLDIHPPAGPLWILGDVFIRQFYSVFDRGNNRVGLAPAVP

HepG2 = test: Cytotoxicity against human HepG2 cells assessed as cell viability by celltiter-glo luminescent cell viability assay; assay type: functional
HL-60 = test: Cytotoxicity against human HL-60 cells assessed as cell viability by celltiter-glo luminescent cell viability assay; assay type: functional
[6] = biological target: Human immunodeficiency virus type 1 protease (Human immunodeficiency virus 1, UniProt Q72874); test: Inhibition of wild type HIV-1 protease assessed as initial inhibition constant by spectrophotometric analysis

| SMILES | Ki [1] | further results |
| --- | --- | --- |
| NC(=O)CC[C@H](NC(=O)C[C@H](O)[C@H](Cc1ccccc1)NC(=O)OCc1ccccc1)C(=O)N[C@@H](Cc1ccccc1)C(N)=O | 320 nM |  |
| NC(=O)CC[C@H](NC(=O)C[C@H](O)[C@H](Cc1ccccc1)NC(=O)OCc1ccccc1)C(=O)N[C@@H](CCc1ccccc1)C(N)=O | 64 nM |  |
| NC(=O)[C@H](CCc1ccccc1)NC(=O)[C@H](CCC(=O)O)NC(=O)C[C@H](O)[C@H](Cc1ccccc1)NC(=O)OCc1ccccc1 | 12 nM | Activity (Cryptococcus neoformans [2]): Dose-Dependent Effect; Activity (Cryptococcus neoformans [3]): inactive; Ki (Renin): 19000 nM; CC50 (MCF7): > 80000 nM; Ki [4]: 1600 nM; CC50 (CCRF-CEM): > 80000 nM; Activity (Cryptococcus neoformans [5]): inactive; Ki (Cathepsin D): 620 nM; CC50 (HeLa): > 80000 nM; Ki (Cathepsin E): 440 nM; CC50 (HepG2): > 80000 nM; CC50 (HL-60): > 80000 nM; Ki [6]: 0.032 nM |
| CC[C@H](C)[C@H](NC(=O)[C@H](CCC(=O)O)NC(=O)C[C@H](O)[C@H](Cc1ccccc1)NC(=O)OCc1ccccc1)C(N)=O | 410 nM |  |
| CSCC[C@H](NC(=O)[C@H](CCC(N)=O)NC(=O)C[C@H](O)[C@H](Cc1ccccc1)NC(=O)OCc1ccccc1)C(N)=O | 290 nM |  |
| NC(=O)[C@@H](NC(=O)[C@H](CCC(=O)O)NC(=O)C[C@H](O)[C@H](Cc1ccccc1)NC(=O)OCc1ccccc1)c1ccccc1 | 210 nM |  |
| NC(=O)CC[C@H](NC(=O)C[C@H](O)[C@H](Cc1ccccc1)NC(=O)OCc1ccccc1)C(=O)N[C@@H](CC1CCCCC1)C(N)=O | 400 nM |  |
| C[C@@H](O)[C@H](NC(=O)[C@H](CCC(N)=O)NC(=O)C[C@H](O)[C@H](Cc1ccccc1)NC(=O)OCc1ccccc1)C(N)=O | 1300 nM |  |
| CC[C@H](C)[C@H](NC(=O)[C@H](CCC(N)=O)NC(=O)C[C@H](O)[C@H](Cc1ccccc1)NC(=O)OCc1ccccc1)C(N)=O | 240 nM |  |
| CCC[C@H](NC(=O)[C@H](CCC(=O)O)NC(=O)C[C@H](O)[C@H](Cc1ccccc1)NC(=O)OCc1ccccc1)C(N)=O | 410 nM |  |
| CC(C)[C@H](NC(=O)[C@H](CCC(=O)O)NC(=O)C[C@H](O)[C@H](Cc1ccccc1)NC(=O)OCc1ccccc1)C(N)=O | 82 nM | Activity (Cryptococcus neoformans [2]): Dose-Dependent Effect |
| C[C@@H](O)[C@H](NC(=O)[C@H](CCC(=O)O)NC(=O)C[C@H](O)[C@H](Cc1ccccc1)NC(=O)OCc1ccccc1)C(N)=O | 250 nM |  |
| NC(=O)CC[C@H](NC(=O)C[C@H](O)[C@H](Cc1ccccc1)NC(=O)OCc1ccccc1)C(=O)N[C@H](C(N)=O)c1ccccc1 | 360 nM |  |
| CCCC[C@H](NC(=O)[C@H](CCC(N)=O)NC(=O)C[C@H](O)[C@H](Cc1ccccc1)NC(=O)OCc1ccccc1)C(N)=O | 170 nM |  |
| NC(=O)[C@H](Cc1c[nH]c2ccccc12)NC(=O)[C@H](CCC(=O)O)NC(=O)C[C@H](O)[C@H](Cc1ccccc1)NC(=O)OCc1ccccc1 | 340 nM |  |
| CC(C)[C@H](NC(=O)[C@H](Cc1ccccc1)C[C@H](O)[C@H](Cc1ccccc1)NC(=O)OC(C)(C)C)C(=O)N[C@@H](Cc1ccccc1)C(=O)N1CCOCC1 | 13 nM |  |
| CSCC[C@H](NC(=O)[C@H](CCC(=O)O)NC(=O)C[C@H](O)[C@H](Cc1ccccc1)NC(=O)OCc1ccccc1)C(N)=O | 280 nM |  |
| Cc1nc(COc2ccc(C[C@H](NC(=O)O[C@H]3CO[C@H]4OCC[C@H]43)[C@H](O)CN(CC(C)C)S(=O)(=O)c3ccc4c(c3)OCO4)cc2)cs1 [BRECANAVIR] | 350 nM |  |
| CC[C@H](NC(=O)[C@H](CCC(N)=O)NC(=O)C[C@H](O)[C@H](Cc1ccccc1)NC(=O)OCc1ccccc1)C(N)=O | 1200 nM |  |
| CCCC[C@H](NC(=O)[C@H](CCC(=O)O)NC(=O)C[C@H](O)[C@H](Cc1ccccc1)NC(=O)OCc1ccccc1)C(N)=O | 180 nM | Activity (Cryptococcus neoformans [2]): Dose-Dependent Effect |
| NC(=O)[C@H](CC1CCCCC1)NC(=O)[C@H](CCC(=O)O)NC(=O)C[C@H](O)[C@H](Cc1ccccc1)NC(=O)OCc1ccccc1 | 160 nM |  |
| CC(C)C[C@H](NC(=O)[C@H](CCC(=O)O)NC(=O)C[C@H](O)[C@H](Cc1ccccc1)NC(=O)OCc1ccccc1)C(N)=O | 160 nM |  |
| CCC[C@H](NC(=O)[C@H](CCC(N)=O)NC(=O)C[C@H](O)[C@H](Cc1ccccc1)NC(=O)OCc1ccccc1)C(N)=O | 470 nM |  |
| CC(C)CN(C[C@@H](O)[C@H](Cc1ccccc1)NC(=O)O[C@H]1CCOC1)S(=O)(=O)c1ccc(N)cc1 | 750 nM |  |
| CC(C)[C@H](NC(=O)[C@H](CCC(N)=O)NC(=O)C[C@H](O)[C@H](Cc1ccccc1)NC(=O)OCc1ccccc1)C(N)=O | 120 nM |  |
| CC[C@H](NC(=O)[C@H](CCC(=O)O)NC(=O)C[C@H](O)[C@H](Cc1ccccc1)NC(=O)OCc1ccccc1)C(N)=O | 760 nM |  |
| NC(=O)[C@H](Cc1ccccc1)NC(=O)[C@H](CCC(=O)O)NC(=O)C[C@H](O)[C@H](Cc1ccccc1)NC(=O)OCc1ccccc1 | 390 nM |  |
| CCOP(=O)(COc1ccc(C[C@H](NC(=O)O[C@H]2CO[C@H]3OCC[C@H]32)[C@H](O)CN(CC(C)C)S(=O)(=O)c2ccc(OC)cc2)cc1)OCC | 170 nM |  |
